According to ChEMBL document CHEMBL3244145, “Synthesis and quantitative structure--activity relationships of some antibacterial 3-formylrifamycin SV N-(4-substituted phenyl)piperazinoacethydrazones” (J Med Chem, 1978):
In brackets after ≈: the same amount, converted by molar mass. Activity calls are given as the source filed them. The calls are words filed in the database; no cut-off is given here.

Assays:
Mycolicibacterium phlei = assay: Antimicrobial activity against Mycobacterium phlei 111 by serial dilution method; type: functional; details: for MIC: Mycolicibacterium phlei, 111
Clostridium perfringens = assay: Antimicrobial activity against Clostridium perfringens 2 by serial dilution method; type: functional; details: for MIC: Clostridium perfringens, 2
In short: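 Broth MICs were determined by serial dilution of the hydrazones, run in triplicate. Where results differed, the standard deviation of the three determinations is reported.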

Bacillus subtilis = assay: Antimicrobial activity against Bacillus subtilis 104 by serial dilution method; type: functional; details: for MIC: Bacillus subtilis, 104
Staphylococcus aureus = assay: Antimicrobial activity against Staphylococcus aureus 11 by serial dilution method; type: functional; details: for MIC: Staphylococcus aureus, 11
[1] = tested on: Mycobacterium tuberculosis; assay: Antimicrobial activity against Mycobacterium tuberculosis H37Rv by agar dilution method; type: functional; details: for MIC: Mycobacterium tuberculosis, H37Rv
In short: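 Agar dilution: the hydrazone is dissolved in warm Middlebrook agar and serially diluted into two quadrants of a quartered dish, with two drug-free quadrants. After cooling, 0.1 mL of M. tuberculosis suspension (McFarland no. 1, set spectrophotometrically) is inoculated. Plates are incubated 14 days at 37 °C under 5% CO2 and scored for colonies. Run in duplicate.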

Vaccinia virus = assay: Antiviral activity against Vaccinia virus infected in L929 cells assessed as reduction in plaque formation after 3 to 4 days by crystal violet staining method; type: functional, organism-based; details: Orthopoxvirus vaccinia
L929 = assay: Cytotoxicity against mouse L929 cells by microscopic analysis; type: cell-based

SMILES	log(1/C) (Mycolicibacterium phlei)	MIC (Mycolicibacterium phlei) [µg/mL]	log(1/C) (Clostridium perfringens)	MIC (Clostridium perfringens) [µg/mL]	log(1/C) (Bacillus subtilis)	MIC (Bacillus subtilis) [µg/mL]	log(1/C) (Staphylococcus aureus)	MIC (Staphylococcus aureus) [µg/mL]	log(1/C) [1]	MIC [1] [µg/mL]	Activity (Vaccinia virus)	Activity (L929)
CO[C@H]1/C=C/O[C@@]2(C)Oc3c(C)c(O)c4c(O)c(c(/C=N/NC(=O)CN5CCN(c6ccc(C(F)(F)F)cc6)CC5)c(O)c4c3C2=O)NC(=O)/C(C)=C\C=C\[C@H](C)[C@H](O)[C@@H](C)[C@@H](O)[C@@H](C)[C@H](OC(C)=O)[C@@H]1C	5.14	7.38 (≈ 7.31 µM)	8.7	0.002 (≈ 0.00198 µM)	5.01	9.8 (≈ 9.7 µM)	7.62	0.024 (≈ 0.0238 µM)	4.75	18 (≈ 17.8 µM)	inactive	Toxic
CO[C@H]1/C=C/O[C@@]2(C)Oc3c(C)c(O)c4c(O)c(c(/C=N/NC(=O)CN5CCN(c6ccc(Br)cc6)CC5)c(O)c4c3C2=O)NC(=O)/C(C)=C\C=C\[C@H](C)[C@H](O)[C@@H](C)[C@@H](O)[C@@H](C)[C@H](OC(C)=O)[C@@H]1C	5.22	6.13 (≈ 6 µM)	8.23	0.006 (≈ 0.00588 µM)	5.31	5 (≈ 4.9 µM)	7.46	0.035 (≈ 0.0343 µM)	5.08	8.4 (≈ 8.23 µM)	inactive	Toxic
CO[C@H]1/C=C/O[C@@]2(C)Oc3c(C)c(O)c4c(O)c(c(/C=N/NC(=O)CN5CCN(c6ccc(C)cc6)CC5)c(O)c4c3C2=O)NC(=O)/C(C)=C\C=C\[C@H](C)[C@H](O)[C@@H](C)[C@@H](O)[C@@H](C)[C@H](OC(C)=O)[C@@H]1C	5.14	7 (≈ 7.32 µM)	8.14	0.007 (≈ 0.00732 µM)	5.27	5.1 (≈ 5.33 µM)	7.4	0.038 (≈ 0.0397 µM)	4.96	10.5 (≈ 11 µM)	inactive	Toxic
CO[C@H]1/C=C/O[C@@]2(C)Oc3c(C)c(O)c4c(O)c(c(/C=N/NC(=O)CN5CCN(c6ccc(F)cc6)CC5)c(O)c4c3C2=O)NC(=O)/C(C)=C\C=C\[C@H](C)[C@H](O)[C@@H](C)[C@@H](O)[C@@H](C)[C@H](OC(C)=O)[C@@H]1C	5.22	5.75 (≈ 5.99 µM)	8.51	0.005 (≈ 0.00521 µM)	5.3	4.8 (≈ 5 µM)	7.06	0.084 (≈ 0.0875 µM)	4.81	15 (≈ 15.6 µM)	inactive	Toxic
CO[C@H]1/C=C/O[C@@]2(C)Oc3c(C)c(O)c4c(O)c(c(/C=N/NC(=O)CN5CCN(c6ccc(C#N)cc6)CC5)c(O)c4c3C2=O)NC(=O)/C(C)=C\C=C\[C@H](C)[C@H](O)[C@@H](C)[C@@H](O)[C@@H](C)[C@H](OC(C)=O)[C@@H]1C	4.65	21.5 (≈ 22.2 µM)	8.14	0.007 (≈ 0.00724 µM)	4.77	16.3 (≈ 16.9 µM)	7.07	0.082 (≈ 0.0848 µM)	4.72	18.6 (≈ 19.2 µM)	inactive	Toxic
CCc1ccc(N2CCN(CC(=O)N/N=C/c3c4c(O)c5c(O)c(C)c6c(c5c3O)C(=O)[C@@](C)(O/C=C/[C@H](OC)[C@@H](C)[C@@H](OC(C)=O)[C@H](C)[C@H](O)[C@H](C)[C@@H](O)[C@@H](C)/C=C/C=C(/C)C(=O)N4)O6)CC2)cc1	5.16	6.75 (≈ 6.96 µM)	8.51	0.003 (≈ 0.00309 µM)	5.25	5.5 (≈ 5.67 µM)	7.57	0.026 (≈ 0.0268 µM)	4.72	18.6 (≈ 19.2 µM)	inactive	Toxic
CO[C@H]1/C=C/O[C@@]2(C)Oc3c(C)c(O)c4c(O)c(c(/C=N/NC(=O)CN5CCN(c6ccc(NC(C)=O)cc6)CC5)c(O)c4c3C2=O)NC(=O)/C(C)=C\C=C\[C@H](C)[C@H](O)[C@@H](C)[C@@H](O)[C@@H](C)[C@H](OC(C)=O)[C@@H]1C	4.59	31 (≈ 31 µM)	8	0.01 (≈ 0.01 µM)	4.92	12 (≈ 12 µM)	7.22	0.06 (≈ 0.0601 µM)	4.74	18 (≈ 18 µM)	inactive	Toxic
CO[C@H]1/C=C/O[C@@]2(C)Oc3c(C)c(O)c4c(O)c(c(/C=N/NC(=O)CN5CCN(c6ccccc6)CC5)c(O)c4c3C2=O)NC(=O)/C(C)=C\C=C\[C@H](C)[C@H](O)[C@@H](C)[C@@H](O)[C@@H](C)[C@H](OC(C)=O)[C@@H]1C	5.12	7.13 (≈ 7.57 µM)	8.13	0.007 (≈ 0.00743 µM)	5.24	5.4 (≈ 5.73 µM)	7.22	0.057 (≈ 0.0605 µM)	5.03	8.7 (≈ 9.23 µM)	inactive	Toxic
